PTEN del growth = growth suppressors of cells with PTEN tumor suppressor deletion | 140,000 tested, 1.2% active | viability, % at 10 µM | HCT116 PTEN-null viability, CellTiter-Glo, 60 h; active compounds read low;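 active = viability at or below a set limit, 4 SD under the median of all tested compounds, cut at about 3.7% in these data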;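 note: PTEN knockout HCT116 line with beta catenin targeted HCT116 as companion control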
Fibroblast inh = blocks proliferation of human lung fibroblasts | LL 47 human lung fibroblast viability, ATP luminescence; active compounds read low | viability, % at 10 µM | 85,000 tested, 1.1% active | AID 719;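 active = viability at or below 50% in the single dose screen; inactive = viability above 50%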;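 note: compound exposure lasted 72 h before the ATP readout; 100% = median luminescence of untreated cell-only wells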
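Test system: LL 47 human lung fibroblasts / Incubation: 72 h compound exposure at 37 °C after overnight plating / Technique: luminescent ATP detection, CellTiter-Glo / Compound dosing: 0.1% DMSO in all compound wells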
HUVEC inhibit = inhibitors of human endothelial cell proliferation. 86,000 tested, 1.1% active. HUVEC proliferation, CellTiter-Glo luminescence, 72 h; active compounds read low. AID 648. viability, % at 10 µM (by protocol);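 active = viability at or below 30%; inactive = viability above 30%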;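 note: 100% = median luminescence of DMSO-only cell control wells on each plate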
H69AR inhibit = growth inhibitors of human H69AR lung tumor cells. H69AR lung tumor viability, ATP luminescence, 72 h; active compounds read low. 85,000 tested, 6% active. viability, % at 10 µM;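 active = viability at or below 40%; inactive = viability above 40%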;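 note: multidrug resistant small cell line overexpressing MRP-1 efflux transporter; 100% = mean luminescence of untreated control wells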
HCT116 bCat-KO = beta-catenin-lacking colon tumor cell growth suppression; HCT116 beta-catenin knockout viability, CellTiter-Glo, 60 h; active compounds read low; viability, % at 10 µM; 140,000 tested, 1.5% active;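 active = viability at or under a set limit, the compound median less 4 SD, cut at about 6% in these data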;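 note: 0% = Hyamine 1622 control at 20 µM and 100% = untreated cell control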
Numbers without * were called inactive; . = no result given. This is one part of a sample in which hits are shown more often than they occur.

SMILES	PTEN del growth	Fibroblast inh	HUVEC inhibit	H69AR inhibit	HCT116 bCat-KO
N#Cc1c(Cl)nc(N/N=C/c2ccccc2)c(Cl)c1Cl	1.6*	.	.	.	2.8*
Cc1c(-c2ccccc2)oc2c(C(=O)OCC(=O)Nc3ccc(F)cc3)cccc2c1=O	81	.	.	.	85
Cc1ccc(S(=O)(=O)/N=C(/Nc2c(C)n(C)n(-c3ccccc3)c2=O)c2ccccc2)cc1	95	.	.	.	92
Cc1ccnc(NC(=S)NC(=O)/C=C/c2ccco2)c1	24	72	64	26*	19
CCc1nc2ccccc2c(=O)n1NC(=O)c1c(O)c2cccc3c2n(c1=O)CCC3	75	95	95	26*	71
CCC(=O)N1CCc2cc(S(=O)(=O)CCC(=O)Nc3nc(C)cs3)ccc21	59	88	92	1.8*	60
CC(C)OCCCNC(=S)Nc1ccc(S(N)(=O)=O)cc1	93	.	.	.	80
C[n+]1ccn(CC(=O)c2ccc(Cl)cc2)c1	92	.	.	.	97
Cc1ccccc1NC(=O)CC1SC(=O)N(c2ccccc2)C1=O (centres undefined)	108	103	91	105	89
COc1ccc(S(=O)(=O)Nc2ccccc2C)cc1	38	78	53	13*	46
O=C(Nc1cccnc1)c1c(O)c2cccc3c2n(c1=O)CC3	91	100	103	15*	99
Cc1ccccc1NS(=O)(=O)c1ccc(F)cc1	113	93	83	98	104
CSCCC(NC(=O)c1cccc(S(=O)(=O)N2CCOCC2)c1)C(=O)Nc1cccc(C)c1 (centres undefined)	73	.	.	.	73
Cc1ccc(C(=O)/C=C/c2cn(CN3CCN(C)CC3)c3ccccc23)cc1	72	89	64	5.8*	70
CCOc1cc(-n2cnnn2)c(OCC)cc1NC(=O)c1cc2ccc(N(CC)CC)cc2oc1=O	.	86	34	13*	.
O=C(CSCc1c(Cl)cccc1Cl)Nc1ccc2c(c1)OCCO2	80	.	.	.	85
N#CC1=C(N)N=C(SCc2cccc3ccccc23)C(C(N)=O)C12CCCCC2 (centres undefined)	40	.	.	.	63
NS(=O)(=O)c1ccc(CCNc2nc(CN3CCOCC3)nc3sc4c(c23)CCC4)cc1	.	97	85	16*	.
Clc1ccc(Cn2cc(/C=N/n3cnnc3)c3ccccc32)c(Cl)c1	86	76	13*	75	84
N=C1C(c2nc(-c3ccc(Cl)cc3)cs2)=C(O)CN1CCCN1CCOCC1	60	107	10.0*	62	56
CCn1c(C(C)NC(=O)c2cccs2)n[nH]c1=S (centres undefined)	86	.	.	.	85
Cc1nn(-c2ccccc2)c(Cl)c1C(=O)NCc1cccs1	88	.	.	.	90
CN1CCN(CCOC2Cc3ccccc3Sc3ccc(Cl)cc32)CC1 (centres undefined)	33	.	.	.	29
CCN(C(=S)Nc1ccccc1F)C1CCCCC1	97	.	.	.	103
Cc1csc(NC(=O)c2c(O)c3cccc4c3n(c2=O)CCC4)n1	.	96	128	36*	.
SMILES	PTEN del growth	Fibroblast inh	HUVEC inhibit	H69AR inhibit	HCT116 bCat-KO
OCCN1CCN(C2Cc3cc(Cl)ccc3Sc3ccc(Cl)cc32)CC1 (centres undefined) (tested in a mixture with another compound)	44	92	2.4*	8.9*	33
CC(C)NC(=O)NC(=O)COC(=O)c1ccc(F)cc1F	100	.	.	.	95
O=C(NC(Nc1ncc(S(=O)(=O)c2ccc([N+](=O)[O-])cc2)s1)(C(F)(F)F)C(F)(F)F)c1ccc(Cl)cc1	3.1*	.	.	.	2.6*
COc1ccc(-n2ncc3c(N4CCN(c5cccc(C)c5C)CC4)ncnc32)cc1	.	23.8*	18.3*	7.1*	.
COC(=O)C1=C(C(=O)OC)SC2(S1)C(C(=O)OC)=C(C(=O)OC)SC1=C2c2cc(C)ccc2NC1(C)C	29	97	99	67	38
CC1(C)OC(=O)N(CCc2ccccc2)C1(C)O (centres undefined)	90	.	96	106	98
CCN(CC)CCNC(=O)Cc1nn(CC)c(=O)c2ccccc12	105	97	113	108	110
CC1CCC(NC(=O)CC(C)(C)Cc2nc3ccccc3c(=O)[nH]2)CC1 (centres undefined)	82	97	71	25*	78
O=C(COc1ccc(C(=O)c2ccccc2)cc1)NCC(=O)Nc1ccccc1Br	57	.	.	.	65
Cc1ccc2nc(N(CCN(C)C)C(=O)/C=C/c3cccs3)sc2c1	80	.	.	.	78
O=C(NC1CCCCC1)C(c1cccnc1)N(C(=O)c1csnn1)C1CCCC1 (centres undefined)	95	95	94	91	88
Clc1cccc(N/N=C(\Cc2nc3ccccc3[nH]2)c2ccccc2)c1	54	.	.	.	69
COn1c(SCc2ccc(C)cc2C)nc2ccccc2c1=O	47	93	89	31*	50
O=C1N(Nc2ccccc2)C(c2ccc(Br)cc2)C12CCCCC2 (centres undefined)	79	78	49	19*	82
CC(C)n1cc(/C=C(\C#N)S(=O)(=O)c2ccccc2)c2ccccc21	96	92	86	34*	89
COCc1cc(C)nc(OCC(=O)N/N=C\c2cc(C)n(-c3cccc(C(F)(F)F)c3)c2C)c1C#N	103	.	.	.	105
O=C(NCCc1ccccc1)C(c1cccs1)N(C(=O)CCl)c1ccc(Cl)cc1 (centres undefined)	0.8*	.	.	.	1.1*
O=C(Nc1ccc(O)c(-c2nc3ccccc3s2)c1)c1cccs1	100	.	.	.	91
CCOc1ncccc1C(=O)OCc1ccc(C(=O)OC)cc1	16	.	.	.	19
CCN(CC)c1ccc2cc(C(C)=O)c(=O)oc2c1	103	99	107	89	101
CNC(=O)c1c(O)c2cccc3c2n(c1=O)CC3	.	95	102	103	.
COC(=O)COc1cccc2c(=O)n(CC(=O)N3CCCc4ccccc43)ccc12	103	116	99	99	99
O=C(/C=C/c1ccco1)NC(=S)Nc1ccc(O)c(-c2nc3ccccc3s2)c1	8	.	.	.	2.2*
CCCCc1nc2ccccc2c(=O)n1NC(=O)c1c(O)c2c(n(CC(C)C)c1=O)CCCC2	44	76	113	9.7*	42
Cc1cnc(NC(=O)c2ccc(-c3nc4ccccc4s3)o2)s1	90	103	91	28*	99
SMILES	PTEN del growth	Fibroblast inh	HUVEC inhibit	H69AR inhibit	HCT116 bCat-KO
COc1cc(/C=C2\CCc3ccccc3C2=O)cc(OC)c1OC	1.7*	.	.	.	2.0*
COc1ccc2cc(/C=C/C(=O)c3ccco3)c(Cl)nc2c1	42	85	73	16*	47
O=C1N(Nc2ccccc2)C(c2ccc(Br)cc2)C12CCCC2 (centres undefined)	81	94	103	91	90
CC(C)(C)c1ccc(S(=O)(=O)N2CC(=O)Nc3ccccc32)cc1	92	93	91	98	85
Cc1cccc(N2CCN(CC(=O)NCC3CCCCC3)CC2)c1C	93	103	102	95	80
O=C(/C=C/c1cccc([N+](=O)[O-])c1)Nc1ccc(NC(=O)c2cccs2)cc1	51	.	.	.	56
CCOC(=O)/C(=N\Nc1ccccc1)c1csc(Nc2ccc(C)cc2)n1	34	79	25*	3.3*	42
